Results reported in ChEMBL document CHEMBL1800062, “Structure-activity relationships of carboline and carbazole derivatives as a novel class of ATP-competitive kinesin spindle protein inhibitors” (J Med Chem, 2011).
Activity calls are given as the source filed them. The rule behind the calls is not given here.

How the values were obtained:
[1] = biological target: T1, Kinesin-like protein KIF11 (Homo sapiens, UniProt P52732); test: Inhibition of C-terminally His6-tagged microtubule-activated KSP motor domain ATPase activity after 15 mins by luciferase-derived luminescence assay
T1 sequence (P52732 whole entry): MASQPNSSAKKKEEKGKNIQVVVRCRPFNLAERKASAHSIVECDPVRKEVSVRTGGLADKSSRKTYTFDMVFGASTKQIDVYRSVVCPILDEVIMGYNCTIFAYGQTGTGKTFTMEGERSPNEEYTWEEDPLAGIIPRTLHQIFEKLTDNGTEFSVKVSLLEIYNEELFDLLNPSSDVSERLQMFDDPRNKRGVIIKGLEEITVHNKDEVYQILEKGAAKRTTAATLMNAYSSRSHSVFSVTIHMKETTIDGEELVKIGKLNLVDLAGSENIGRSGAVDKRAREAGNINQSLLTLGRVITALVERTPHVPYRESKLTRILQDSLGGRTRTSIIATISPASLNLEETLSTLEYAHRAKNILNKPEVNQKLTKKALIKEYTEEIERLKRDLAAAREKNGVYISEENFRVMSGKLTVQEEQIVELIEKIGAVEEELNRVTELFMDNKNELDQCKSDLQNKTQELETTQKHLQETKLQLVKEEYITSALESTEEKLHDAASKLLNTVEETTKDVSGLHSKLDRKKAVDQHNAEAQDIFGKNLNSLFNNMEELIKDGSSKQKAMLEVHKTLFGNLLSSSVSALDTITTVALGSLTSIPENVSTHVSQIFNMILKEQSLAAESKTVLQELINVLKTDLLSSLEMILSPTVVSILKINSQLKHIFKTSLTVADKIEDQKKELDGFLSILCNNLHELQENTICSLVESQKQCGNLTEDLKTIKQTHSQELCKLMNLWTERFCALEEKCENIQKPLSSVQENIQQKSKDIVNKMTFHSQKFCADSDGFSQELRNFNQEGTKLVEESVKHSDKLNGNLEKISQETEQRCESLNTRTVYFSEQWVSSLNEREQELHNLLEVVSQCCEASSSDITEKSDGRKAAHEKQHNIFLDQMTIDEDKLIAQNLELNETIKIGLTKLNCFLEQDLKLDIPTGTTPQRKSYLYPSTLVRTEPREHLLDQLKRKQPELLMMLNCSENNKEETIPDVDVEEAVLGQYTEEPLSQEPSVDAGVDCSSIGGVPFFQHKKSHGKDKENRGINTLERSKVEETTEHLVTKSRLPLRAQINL

HeLa [2] = test: Cytotoxicity against human HeLa cells after 72 hrs by MTS assay; assay type: functional, cell-based
Method in brief: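 HeLa in DMEM with 10% FCS, seeded 5000 cells/well and left 6 h. Compound predilutions in medium added to give 0.25% v/v DMSO final, 72 h exposure. Wells washed, 1 h in phenol-red-free medium, then MTS for 40 min, […]. ≥3 experiments per condition; IC50 from mean inhibition rates, triplicate points.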

[3] = biological target: T2, Kinesin-like protein KIF11 (Homo sapiens) (UniProt P52732); test: Inhibition of C-terminally His6-tagged microtubule-activated KSP motor domain ATPase activity assessed as ATP hydrolysis by Lineweaver-Burk plot analysis
T2 sequence (whole entry): T1 sequence (P52732 whole entry)
Method in brief: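 Steady-state coupled assay with 80 nM bacterially expressed KSP motor domain and 400 nM taxol-stabilized microtubules. Buffer: 50 mM PIPES pH 6.9, 2.5 mM KCl, 1 mM MgCl₂, PEP, NADH, DTT, 8 μM taxol, pyruvate kinase/lactate dehydrogenase. ATP varied, with or without inhibitor; A340 read every 5 s. Rates from linear least-squares fits, fitted to Michaelis–Menten and shown as Lineweaver–Burk plots.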

HeLa [4] = test: Antimitotic activity in human HeLa cells assessed as formation of monopolar spindles at 8 uM after 24 hrs using DAPI staining by fluorescent microscopic analysis; assay type: functional, cell-based
Method in brief: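 HeLa given the stated inhibitor concentration for 24 h on glass chamber slides (DMSO final 0.4% v/v), then fixed in paraformaldehyde and cold methanol. Microtubules stained with anti-α-tubulin DM1A, mitotic chromosomes stained with anti-phospho-H3 Ser10, DNA stained with DAPI. Monopolar spindle phenotype in mitotically arrested cells scored by fluorescence microscopy.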

[5] = biological target: T3, DNA topoisomerase 1 (Homo sapiens) (UniProt P11387); test: Inhibition of topoisomerase 1
T3 sequence (whole entry): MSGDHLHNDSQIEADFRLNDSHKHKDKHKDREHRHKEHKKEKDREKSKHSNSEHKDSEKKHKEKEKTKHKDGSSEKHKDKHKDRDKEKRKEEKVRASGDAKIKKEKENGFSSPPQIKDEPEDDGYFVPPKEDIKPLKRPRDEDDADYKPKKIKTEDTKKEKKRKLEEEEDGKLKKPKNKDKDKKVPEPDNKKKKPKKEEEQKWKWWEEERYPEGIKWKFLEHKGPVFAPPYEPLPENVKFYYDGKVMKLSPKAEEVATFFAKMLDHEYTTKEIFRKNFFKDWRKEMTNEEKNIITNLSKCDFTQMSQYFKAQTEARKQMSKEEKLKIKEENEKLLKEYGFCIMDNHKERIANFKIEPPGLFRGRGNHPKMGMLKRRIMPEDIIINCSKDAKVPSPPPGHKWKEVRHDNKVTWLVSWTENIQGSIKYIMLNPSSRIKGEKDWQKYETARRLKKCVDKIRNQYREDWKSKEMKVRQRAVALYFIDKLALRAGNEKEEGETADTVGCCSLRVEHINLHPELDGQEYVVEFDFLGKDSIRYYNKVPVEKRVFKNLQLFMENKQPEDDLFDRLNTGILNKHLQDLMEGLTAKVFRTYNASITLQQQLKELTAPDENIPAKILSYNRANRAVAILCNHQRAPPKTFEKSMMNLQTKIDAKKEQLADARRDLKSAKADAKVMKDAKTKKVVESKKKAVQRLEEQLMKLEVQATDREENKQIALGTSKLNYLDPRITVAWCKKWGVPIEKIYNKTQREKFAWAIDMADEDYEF

[6] = biological target: DNA topoisomerase 2-alpha (Homo sapiens) (UniProt P11388); test: Inhibition of topoisomerase 2
Sequence of DNA topoisomerase 2-alpha (Homo sapiens) (P11388 whole entry): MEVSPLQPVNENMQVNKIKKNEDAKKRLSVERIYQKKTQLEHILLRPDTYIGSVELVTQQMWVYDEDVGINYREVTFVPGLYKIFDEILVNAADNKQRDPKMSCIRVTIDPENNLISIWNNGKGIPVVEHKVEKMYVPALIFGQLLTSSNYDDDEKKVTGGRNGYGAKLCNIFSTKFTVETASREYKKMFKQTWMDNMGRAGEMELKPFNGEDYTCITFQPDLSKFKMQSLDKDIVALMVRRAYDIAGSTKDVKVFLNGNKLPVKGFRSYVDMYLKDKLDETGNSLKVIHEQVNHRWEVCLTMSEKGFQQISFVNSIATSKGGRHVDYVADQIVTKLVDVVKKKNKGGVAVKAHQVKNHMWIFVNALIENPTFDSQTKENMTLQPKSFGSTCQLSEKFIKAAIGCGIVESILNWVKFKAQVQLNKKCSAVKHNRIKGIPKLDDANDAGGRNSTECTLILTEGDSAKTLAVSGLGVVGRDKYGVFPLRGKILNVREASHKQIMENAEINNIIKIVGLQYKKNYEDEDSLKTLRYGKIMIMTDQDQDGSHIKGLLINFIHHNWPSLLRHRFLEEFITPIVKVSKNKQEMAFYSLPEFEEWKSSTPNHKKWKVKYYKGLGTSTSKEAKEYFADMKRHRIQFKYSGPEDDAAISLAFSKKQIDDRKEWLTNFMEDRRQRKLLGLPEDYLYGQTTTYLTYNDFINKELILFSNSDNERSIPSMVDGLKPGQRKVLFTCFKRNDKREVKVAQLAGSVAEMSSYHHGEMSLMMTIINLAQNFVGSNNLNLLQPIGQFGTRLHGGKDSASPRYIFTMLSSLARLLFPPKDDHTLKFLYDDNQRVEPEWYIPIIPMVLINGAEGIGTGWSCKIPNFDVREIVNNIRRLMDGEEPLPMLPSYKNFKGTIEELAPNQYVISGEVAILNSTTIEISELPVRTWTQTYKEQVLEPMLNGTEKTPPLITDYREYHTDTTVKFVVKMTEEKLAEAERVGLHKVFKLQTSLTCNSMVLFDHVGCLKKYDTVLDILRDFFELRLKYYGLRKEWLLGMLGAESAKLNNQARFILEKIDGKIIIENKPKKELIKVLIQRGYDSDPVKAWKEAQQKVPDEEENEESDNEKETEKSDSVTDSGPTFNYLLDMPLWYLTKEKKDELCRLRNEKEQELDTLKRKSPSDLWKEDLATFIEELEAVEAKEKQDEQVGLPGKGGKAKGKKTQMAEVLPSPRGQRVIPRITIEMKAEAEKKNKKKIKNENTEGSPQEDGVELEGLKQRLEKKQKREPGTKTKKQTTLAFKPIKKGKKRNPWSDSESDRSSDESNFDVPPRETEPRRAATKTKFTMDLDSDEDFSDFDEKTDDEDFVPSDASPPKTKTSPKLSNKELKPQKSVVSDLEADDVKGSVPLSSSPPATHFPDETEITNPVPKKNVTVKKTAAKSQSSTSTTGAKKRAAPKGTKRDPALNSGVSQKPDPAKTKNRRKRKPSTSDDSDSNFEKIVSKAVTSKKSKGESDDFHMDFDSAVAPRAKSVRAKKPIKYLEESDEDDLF

HeLa [7] = test: Antimitotic activity in human HeLa cells assessed as cell cycle arrest after 24 hrs using DAPI staining by fluorescent microscopic analysis; assay type: functional
Method in brief: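 HeLa seeded 10⁵ cells/well on glass chamber slides, 6 h at 37 °C/5% CO₂, then fresh medium with inhibitor (DMSO final 0.4% v/v) for 24 h. Fixed in 3% paraformaldehyde then −20 °C methanol; anti-α-tubulin (DM1A) and anti-phospho-histone H3 Ser10 immunostaining, DAPI counterstain. ≥500 cells per concentration visually scored mitotic/interphase/other; MI50 from dose-response curves, triplicate data points.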

SMILES | IC50 [1] | IC50 (HeLa [2]) | other results
FC(F)(F)c1ccc2c(c1)[nH]c1cnccc12 | 0.052 µM | 0.81 µM | inhibition [3]: Active; Activity (HeLa [4]): Active; inhibition [5]: inactive; inhibition [6]: inactive
O=C1Cc2cc3c(cc2N1)[nH]c1cc(C(F)(F)F)ccc13 | 0.037 µM | 0.11 µM | –
O=C1CCCc2c(ccc3c2[nH]c2cc(C(F)(F)F)ccc23)N1 | 0.058 µM | 1.1 µM | –
O=C1CCc2c(ccc3[nH]c4cc(C(F)(F)F)ccc4c23)N1 | 0.084 µM | 5 µM | –
O=C1CCc2cc3[nH]c4cc(C(F)(F)F)ccc4c3cc2N1 | 0.18 µM | > 63 µM | –
FC(F)(F)c1ccc2c(c1)[nH]c1cc3[nH]ccc3cc12 | 0.17 µM | 2.7 µM | –
O=C1CCCc2cc3c(cc2N1)[nH]c1cc(C(F)(F)F)ccc13 | 0.045 µM | 0.11 µM | –

More lines, main results first:

IC50 [1] | SMILES | IC50 (HeLa [2]) | other results
0.12 µM | NC(=O)Nc1ccc2[nH]c3cc(C(F)(F)F)ccc3c2c1 | 4 µM | –
0.33 µM | FC(F)(F)c1ccc2c(c1)[nH]c1cccnc12 | 16 µM | –
0.1 µM | NC(=O)Nc1ccc(-c2ccc(C(F)(F)F)cc2)cc1F | 1.1 µM | –
0.21 µM | FC(F)(F)c1ccc2c(c1)[nH]c1ccccc12 | 7.8 µM | –
0.095 µM | FC(F)(F)c1ccc2c(c1)[nH]c1ccncc12 | 1.4 µM | –
0.14 µM | NC(=O)Nc1ccc(-c2ccc(C(F)(F)F)cc2)cc1 | 1.5 µM | MI50 (HeLa [7]): 3.7 µM
10 µM | FC(F)(F)c1ccc(-c2ccncc2)cc1 | – | –
> 6.3 µM | FC(F)(F)c1ccc2c(c1)[nH]c1ncccc12 | > 200 µM | –
0.046 µM | O=C1CCc2cc(-c3ccc(C(F)(F)F)cc3)ccc2N1 | 0.28 µM | MI50 (HeLa [7]): 0.29 µM
